# Screens (PubChem)
# Compounds with a hit are over-represented: about 3.7% of the library has one in this group of screens.
# KCNQ1 block: blocks the human KCNQ1 potassium channel. CHO-K1 KCNQ1, FluxOR thallium flux fluorescence; stronger effect = higher value. P51787. 1.3% of 310,000 active. B-score at 10 µM. AID 2642;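 active = compounds whose thallium flux B-score, printed positive for inhibition, exceeds three library SD while starting fluorescence stays within three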;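 note: channel opened by potassium depolarization with thallium stimulus after 20 min compound exposure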
# KCNQ1 pot: human KCNQ1 channel potentiation or activation; P51787; CHO-K1 KCNQ1, thallium flux FluxOR fluorescence; stronger effect = higher value; B-score at 10 µM; 0.35% of 310,000 active; AID 2648;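 active = fluorescence ratio B-score, a plate-corrected score, at least three library SD, with initial intensity B-score within 5 SD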
#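 System: CHO-K1 cells stably expressing KCNQ1 / Medium: assay buffer for compound exposure, DMSO matched across wells / Reagent: thallium- and potassium-containing depolarizing buffer / Compound: one concentration, matched DMSO / Incubation: 20 min compound pretreatment at room temperature / Measured by: kinetic FluxOR fluorescence, 10 s baseline plus 110 s post-stimulus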
# Kir21 inh: Kir2.1 (mouse) channel inhibition; AID 1672; B-score at 10 µM; P35561; HEK293-Kir2.1, FluxOR thallium flux fluorescence; stronger effect = lower value; 0.85% of 310,000 active;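 active = fluorescence ratio B-score at or below minus 3 SD of library scores, with starting-brightness B-score within 2 SD, cut at about -4.2 in these data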;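 note: channel flux triggered by added potassium and thallium sulfate stimulus; B-score of peak minus minimum fluorescence over baseline after thallium stimulus; more negative B-score means stronger Kir2.1 block with less thallium influx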
# hERG rescue: shields human hERG channel from block by proarrhythmic agents; 0.51% of 310,000 active; activation (rescue from dofetilide block), less the hit threshold, % at 10 µM; Q12809; CHO-hERG, FluxOR thallium flux, dofetilide IC70 present;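 active = activation above the mean of controls blocked by dofetilide plus 5 SD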;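 note: thallium influx through hERG after potassium depolarization seen as dye fluorescence rise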
# KCNK9 inh: human KCNK9 channel inhibition; Q9NPC2; HEK293 KCNK9, FluxOR thallium flux fluorescence; stronger effect = lower value; B-score at 10 µM; 1.2% of 310,000 active; AID 488922;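 active = ratio B-score over 3 SD below the library mean, with starting fluorescence within 5 SD of its mean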;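 note: negative B-score means less thallium flux so channel inhibition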
# KCNK3 inh: human KCNK3 channel inhibition, primary screen | O14649 | CHO-KCNK3 thallium flux, FluxOR fluorescence; stronger effect = lower value | B-score at 10 µM | 0.84% of 340,000 active | AID 602410;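 active = B-score under library mean minus 4 SD, starting fluorescence ratio at most library mean plus 5 SD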;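 note: more negative B-score means stronger inhibition of thallium flux through KCNK3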
# Target sequence (O14649 whole entry, looked up): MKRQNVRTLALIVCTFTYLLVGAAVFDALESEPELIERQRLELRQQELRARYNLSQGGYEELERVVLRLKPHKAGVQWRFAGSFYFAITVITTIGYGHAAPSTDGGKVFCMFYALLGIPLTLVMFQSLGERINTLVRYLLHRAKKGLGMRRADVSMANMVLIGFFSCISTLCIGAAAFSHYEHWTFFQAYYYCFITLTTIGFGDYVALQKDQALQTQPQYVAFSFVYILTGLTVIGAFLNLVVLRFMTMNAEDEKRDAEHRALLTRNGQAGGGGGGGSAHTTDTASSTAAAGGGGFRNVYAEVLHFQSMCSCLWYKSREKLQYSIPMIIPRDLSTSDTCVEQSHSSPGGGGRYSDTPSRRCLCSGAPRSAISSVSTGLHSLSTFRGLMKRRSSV
# KCNK3 confirm: human KCNK3 channel inhibition, confirmation assay. shares compounds with KCNK3 inh. CHO-KCNK3 thallium flux, FluxOR fluorescence; 0% buffer, 100% carvedilol maximal block. ratio percent of control, % at 10 µM. 99% of 2,400 active;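 active = ratio percent of control, averaged over triplicates, above buffer control mean plus 5 SD, cut at about 64% in these data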;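 note: ratio is the fluorescence rise from min to max over baseline after thallium stimulus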
# KCNK3 noninduced: counter-screen for KCNK3 inhibitors: effect in non-induced cells; thallium flux ratio (lower = more inhibition) at 10 µM; shares compounds with KCNK3 inh; 40% of 2,400 active; AID 651747; non-induced KCNK3 parental cells, FluxOR thallium flux; stronger effect = lower value;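 active = thallium flux ratio, averaged over three wells, more than 5 SD below the buffer control mean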;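 note: host cells are CHO cells without KCNK3 induction; ratio is peak minus trough fluorescence over baseline then normalized to buffer controls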
# The depositor's hits bear a star; i = inactive; . = no result shown.
SMILES,KCNQ1 block,KCNQ1 pot,Kir21 inh,hERG rescue,KCNK9 inh,KCNK3 inh,KCNK3 confirm,KCNK3 noninduced
CCOC(=O)c1ccc(NC(=O)CSCc2ccco2)cc1,i,i,-1.6,-22,i,-9.2*,91*,i
Cn1c(-c2c(N)n(CCCc3ccccc3)c3nc4ccccc4nc23)nc2ccccc21,i,i,-1.3,-19,i,-9.2*,126*,0.15*
COc1cc2ncc(S(=O)(=O)c3ccccc3)c(N3CCC4(CC3)OCCO4)c2cc1OC,i,i,0.32,-14,i,i,.,.
CCN(CC)CCN(Cc1cc2cccc(C)c2[nH]c1=O)C(=S)Nc1ccccc1,i,i,-0.52,-11,i,i,.,.
CCNc1nc(Oc2ccccc2)nc(OC(C)C(=O)OCC)n1 (stereo unspecified),i,i,0.45,-7,i,i,.,.
O=C(COC(=O)COc1ccc(Cl)cc1Cl)NC1CCS(=O)(=O)C1 (stereo unspecified),.,.,.,.,.,i,.,.
CC1CCN(S(=O)(=O)c2ccc3ncn(CC(=O)N(C)Cc4ccccc4)c(=O)c3c2)CC1,i,i,-0.02,-2,i,-13*,72*,i
O=C(/C(=C/c1ccccc1Cl)c1ccccc1)N1CCOCC1,i,i,-4.2,-4,i,i,.,.
N#Cc1nc(COc2ccc(Br)cc2)oc1N1CCCCCC1,i,i,0.33,-7,i,-15*,82*,i
COc1ccc(CCN(Cc2cc3cc(C)cc(C)c3nc2Cl)C(=O)C2CC2)cc1,i,i,1.1,-17,i,-11*,98*,i
O=C(/C=C/c1ccccc1)NC(N1CCOCC1)C(Cl)(Cl)Cl (stereo unspecified),i,i,1.4,-10,i,i,.,.
CC(Oc1ccccc1)C(=O)Nc1cccc(-c2nc3ccccc3[nH]2)c1 (stereo unspecified),i,i,-0.33,-23,-7.4*,-11*,100*,0.14*
COCCNC(=O)c1ccccc1NC(=O)Cc1ccccc1[N+](=O)[O-],i,i,1.2,-12,i,-9.9*,0,i
CC(C)n1c(SCC(=O)Nc2nncs2)nnc1-c1ccco1,i,i,0.95,-7,i,.,.,.
O=C(NC1CCN(Cc2ccccc2)CC1)c1ccccc1OCc1ccccc1,i,i,-4.3*,-9,i,-10*,99*,i
COCCN(CCOC)c1nc(-c2ccc(C)cc2)nc2ccccc12,i,i,0.25,-14,i,-12*,86*,0.13*
COCC1CCCN(C(=O)c2ccc3nc(Cc4cccc(Cl)c4)oc3c2)C1 (stereo unspecified),i,i,-0.99,-6,i,-9.5*,96*,i
N#Cc1cc2c(nc1SCc1ccc(Cl)nc1)CCCCC2,i,i,2.1,-14,-7*,-11*,116*,0.16*
Cc1cc(CNC(=O)C2(C(F)(F)F)CC(CCCO)CCCO2)nn1C (stereo unspecified),i,i,0.81,-3,i,i,.,.
O=C(c1cccs1)c1cn(CC(=O)N2CCc3ccccc3C2)c2ccccc12,i,i,-0.5,-10,i,-11*,80*,i
CC(C)CCn1c(SCC(=O)N2CC(=O)Nc3ccccc32)nc2scc(-c3cccs3)c2c1=O,i,i,0.35,-8,i,i,.,.
CC(C)(C)OC(=O)NCCCCCc1nnc(SCC(=O)Nc2cccc(Cl)c2)o1,i,i,-1.3,-17,i,-9.2*,117*,0.15*
O=C(CSc1ccc(Cl)cc1)N1CCN(c2c(Cl)cccc2[N+](=O)[O-])CC1,i,i,0.18,-9,i,-9.9*,117*,0.14*
NC(=O)CC(NC(=O)c1ccc(Br)cc1)c1ccc(N2CCC(Br)CC2)c([N+](=O)[O-])c1 (stereo unspecified),i,i,1.4,0,i,i,.,.
CC(CNC(=O)Cn1ccc(N)nc1=O)c1ccccc1 (stereo unspecified),.,.,.,.,.,i,.,.
SMILES,KCNQ1 block,KCNQ1 pot,Kir21 inh,hERG rescue,KCNK9 inh,KCNK3 inh,KCNK3 confirm,KCNK3 noninduced
CC(C)C(=O)NC(=S)N(Cc1ccccc1)Cc1ccccc1,i,i,-0.41,-6,i,i,.,.
O=[N+]([O-])c1ccc(Nc2c3ccccc3nc3ccccc23)cc1,i,i,0.17,-3,i,-12*,120*,0.15*
Cc1ccc2oc(-c3cccc(NC(=S)NC(=O)c4cccs4)c3)nc2c1,i,i,0.68,-6,i,i,.,.
CCC(C)(C)NC(=O)CN(C(=O)CNS(=O)(=O)c1ccc(C)cc1)c1ccc2c(c1)OCCO2,i,i,0.15,-8,i,i,.,.
Cc1nc2ccc(S(=O)(=O)NCC(=O)Nc3cccc(F)c3)cc2s1,i,i,0.65,-8,i,i,.,.
O=C(COc1ccc(Cl)cc1)Nc1nc(-c2cccs2)cs1,i,i,-0.37,-3,i,-9.3*,127*,0.15*
Cc1ccccc1NC(=S)NCC(c1cccnc1)N(C)C (stereo unspecified),i,i,-0.2,-12,i,i,.,.
CCOC(=O)/C(=N/Nc1ccccc1)N1CCCc2ccccc21,i,i,0.13,-12,i,i,.,.
CCOC(=O)Cc1csc(NC(=O)COc2c(C)cccc2C)n1,i,i,0.61,-4,i,-13*,93*,i
Clc1nssc1=Nc1ccc(Br)cc1,i,i,-1.1,-10,i,i,.,.
CN1CCN(c2ccc(Cl)cc2NC(=O)CCN2C(=O)c3ccccc3C2=O)CC1,i,i,2.2,-20,i,i,.,.
Cc1cccc(/C=C/c2nc3ccccc3c(=O)[nH]2)c1,i,i,-0.38,-8,i,-9.4*,87*,i
CSC1=C(C#N)C(c2ccccc2Cl)C2=C(N1)c1ccccc1C2=O (stereo unspecified),i,i,-1.6,-19,i,i,.,.
